Experimental data as given in paper PMC10270725 (Journal of medicinal chemistry, 2023).

Key:
[1] = system: NF2-sufficient NCI-H28 mesothelioma cells; assay: Proliferation assay in NCI-H28 cells; format: cell-based
[2] = target: recombinant TEAD1-YBD protein (Homo sapiens, UniProt P28347); assay: Intact mass spectrometry analysis of covalent labeling; format: binding; conditions: 10-fold molar excess of compound, 1 h at rt
In short: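 TEAD1-YBD (residues 209−424, N-terminal 6×His) was expressed in Rosetta(DE3) pLysS and purified on cobalt resin, then by gel filtration. Protein was incubated with DMSO or test compound for 1 h at rt. It was desalted 4 min in 0.2 M acetic acid on a POROS 50R2 column and eluted with a 1-min 0–100% acetonitrile gradient in 0.2 M acetic acid. Analysis was electrospray (4.5 kV) ion-trap MS.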

[3] = target: His-TEAD1-YBD recombinant protein (Homo sapiens, UniProt P28347); assay: TEAD1 TR-FRET biochemical assay; format: binding; conditions: fixed time point 5 h
Sequence of His-TEAD1-YBD recombinant protein (P28347 209-424): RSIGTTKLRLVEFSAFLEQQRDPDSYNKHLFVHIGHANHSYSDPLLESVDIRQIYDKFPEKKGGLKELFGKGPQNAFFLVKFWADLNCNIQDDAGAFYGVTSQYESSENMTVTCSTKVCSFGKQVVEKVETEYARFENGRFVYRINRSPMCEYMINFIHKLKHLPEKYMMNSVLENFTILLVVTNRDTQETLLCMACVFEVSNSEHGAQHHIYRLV
In short: (§1)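 100 nM His-TEAD-YBD was pretreated with test compound for 5 h. Then 800 nM FAM-labeled tracer built from a reversible pan-TEAD inhibitor was added, with anti-6His Tb cryptate antibody (50 ng/mL final). TR-FRET was read at 490/520 nm. IC50 is mean ± SEM of two experiments, each with three biological replicates.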

[4] = target: His-TEAD2-YBD recombinant protein (Homo sapiens, UniProt Q15562); assay: TEAD2 TR-FRET biochemical assay; format: binding; conditions: fixed time point 5 h
Sequence of His-TEAD2-YBD recombinant protein (Q15562 217-447 limits assumed): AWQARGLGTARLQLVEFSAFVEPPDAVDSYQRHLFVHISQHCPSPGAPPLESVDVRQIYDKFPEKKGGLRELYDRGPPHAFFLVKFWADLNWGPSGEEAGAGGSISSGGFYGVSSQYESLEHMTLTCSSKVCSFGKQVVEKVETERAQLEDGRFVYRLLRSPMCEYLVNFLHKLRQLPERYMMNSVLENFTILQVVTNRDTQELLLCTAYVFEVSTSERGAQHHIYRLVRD
In short: as §1

[5] = target: His-TEAD3-YBD recombinant protein (Homo sapiens, UniProt Q99594); assay: TEAD3 TR-FRET biochemical assay; format: binding; conditions: fixed time point 5 h
Sequence of His-TEAD3-YBD recombinant protein (Q99594 219-435 limits assumed): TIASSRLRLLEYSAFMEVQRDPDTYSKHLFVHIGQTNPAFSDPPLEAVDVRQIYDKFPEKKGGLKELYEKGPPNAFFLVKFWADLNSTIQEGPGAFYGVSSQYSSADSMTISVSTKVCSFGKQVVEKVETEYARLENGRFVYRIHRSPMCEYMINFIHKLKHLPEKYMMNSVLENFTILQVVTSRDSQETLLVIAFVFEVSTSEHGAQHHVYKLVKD
In short: as §1

[6] = target: His-TEAD4-YBD recombinant protein (Homo sapiens, UniProt Q15561); assay: TEAD4 TR-FRET biochemical assay; format: binding; conditions: fixed time point 5 h
Sequence of His-TEAD4-YBD recombinant protein (Q15561 217-434 limits assumed): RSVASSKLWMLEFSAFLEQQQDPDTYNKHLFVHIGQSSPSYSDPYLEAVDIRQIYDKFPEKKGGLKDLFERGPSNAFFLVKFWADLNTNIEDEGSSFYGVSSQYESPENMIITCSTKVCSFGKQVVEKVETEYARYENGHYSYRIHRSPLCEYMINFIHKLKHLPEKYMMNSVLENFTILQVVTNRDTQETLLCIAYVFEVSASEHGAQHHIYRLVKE
In short: as §1

[7] = system: TEAD transcription (pan-TEAD response element luciferase reporter) in NCI-H226 cells; assay: TEAD gene reporter; format: cell-based
In short: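 NCI-H226 cells (RPMI1640, 10% FBS, 1% penicillin/streptomycin) were transduced with TEAD luciferase reporter lentivirus plus 8 μg/mL polybrene and puromycin-selected from day 3. Reporter cells were seeded at 1000 cells/well in 384-well plates and dosed with test compound for 3 days. One-Glo luciferase signal was normalized to CellTiter-Glo viability.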

Sequence of recombinant TEAD1-YBD protein (P28347 209-424): as the sequence (P28347 209-424) above

| Compound | effect on proliferation of NCI-H28 cells [1] | TEAD1 TR-FRET IC50 [3] | TEAD2 TR-FRET IC50 [4] | TEAD3 TR-FRET IC50 [5] | TEAD4 TR-FRET IC50 [6] | also measured |
| --- | --- | --- | --- | --- | --- | --- |
| C=C(F)C(=O)N1C[C@@H](Nc2ncccn2)[C@H](OCc2ccc(C(F)(F)F)cc2)C1 [Compound 22, 2-Fluoro-1-((3R,4R)-3-(pyrimidin-2-ylamino)-4-((4-(trifluoromethyl)benzyl)oxy)pyrrolidin-1-yl)prop-2-en-1-one] | limited effect | – | – | – | – | covalent complex formation with TEAD1-YBD (intact mass shift) [2]: mass shift consistent with compound 22 |
| CN(C)C/C=C/C(=O)N1C[C@@H](n2cc(-c3cccnc3)nn2)[C@H](OCc2ccc(C(F)(F)F)cc2)C1 [Compound 19, (E)-4-(Dimethylamino)-1-((3R,4R)-3-(4-(pyridin-3-yl)-1H-1,2,3-triazol-1-yl)-4-(4-(trifluoromethyl)benzyloxy)pyrrolidin-1-yl)but-2-en-1-one] | – | inactive | inactive | inactive | inactive | IC50 in the reporter gene assay (TEAD transcription) ([7]; NCI-H226 reporter cells, 3 day treatment, mean ± SEM): did not inhibit |
| 1-(trans-4-(5-Fluoropyrimidin-2-ylamino)-3-(4-(trifluoromethyl)-benzyloxy)piperidin-1-yl)prop-2-en-1-one [Compound 16] | – | – | – | – | – | IC50 ([7]; read-out: IC50 in the reporter gene assay (TEAD transcription), NCI-H226 reporter cells, 3 day treatment, mean ± SEM): 0.171 ± 0.088 µM |
| C=CC(=O)N1C[C@@H](Nc2ncccn2)[C@H](OCc2ccc(C(F)(F)F)cc2)C1 (relative stereo) [Compound 14, 1-(trans-3-(Pyrimidin-2-ylamino)-4-((4-(trifluoromethyl)benzyl)-oxy)pyrrolidin-1-yl)prop-2-en-1-one] | limited effect | – | – | – | – | – |
| C=CC(=O)N1C[C@@H](n2cc(-c3cccnc3)nn2)[C@H](OCc2ccc(C(F)(F)F)cc2)C1 (relative stereo) [Compound 1, 1-(trans-3-(4-(Pyridin-3-yl)-1H-1,2,3-triazol-1-yl)-4-((4-(trifluoromethyl)benzyl)oxy)pyrrolidin-1-yl)prop-2-en-1-one] | – | low nanomolar | low nanomolar | low nanomolar | low nanomolar | EC50 ([7]; Homo sapiens, NCI-H226, 72 h, read-out: EC50 in the TEAD reporter assay): 0.106 ± 0.03 µM |
